Screening results from PubChem BioAssay.
KCNQ1 block: inhibitors of human KCNQ1 potassium channel. P51787. CHO-K1 KCNQ1, FluxOR thallium flux fluorescence; stronger effect = higher value. B-score at 10 µM. 1.3% of 310,000 active;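 active means compounds whose thallium flux B-score, printed positive for inhibition, exceeds three library SD while starting fluorescence stays within three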;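 further: channel opened by potassium depolarization with thallium stimulus after 20 min compound exposure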
KCNK9 block: human KCNK9 channel inhibition; HEK293 KCNK9, FluxOR thallium flux fluorescence; stronger effect = lower value; 1.2% of 310,000 active; AID 488922; B-score at 10 µM;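 active means ratio B-score over 3 SD below the library mean, with starting fluorescence within 5 SD of its mean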;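 further: negative B-score means less thallium flux so channel inhibition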
Target sequence (Q9NPC2 whole entry, looked up): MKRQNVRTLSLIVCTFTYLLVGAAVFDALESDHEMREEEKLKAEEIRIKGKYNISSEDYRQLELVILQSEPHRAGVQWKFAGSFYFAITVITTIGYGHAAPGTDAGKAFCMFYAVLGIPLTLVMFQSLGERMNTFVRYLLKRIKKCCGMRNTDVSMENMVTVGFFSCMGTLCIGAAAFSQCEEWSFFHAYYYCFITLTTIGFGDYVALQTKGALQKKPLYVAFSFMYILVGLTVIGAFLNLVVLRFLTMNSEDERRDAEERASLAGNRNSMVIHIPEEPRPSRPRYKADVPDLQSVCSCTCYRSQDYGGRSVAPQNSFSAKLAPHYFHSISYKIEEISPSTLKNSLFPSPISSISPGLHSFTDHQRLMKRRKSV
hERG protect: compounds protecting human hERG from proarrhythmic drug block | CHO-hERG, FluxOR thallium flux, dofetilide IC70 present | activation (rescue from dofetilide block), less the hit threshold, % at 10 µM | Q12809 | 0.51% of 310,000 active;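 active means activation above the mean of controls blocked by dofetilide plus 5 SD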;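 further: thallium influx through hERG after potassium depolarization seen as dye fluorescence rise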
KCNQ1 pot: potentiates or activates the human KCNQ1 potassium channel; CHO-K1 KCNQ1, thallium flux FluxOR fluorescence; stronger effect = higher value; B-score at 10 µM; 0.35% of 310,000 active;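 active means fluorescence ratio B-score, a plate-corrected score, at least three library SD, with initial intensity B-score within 5 SD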
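Assay system: CHO-K1 cells stably expressing KCNQ1. Medium: assay buffer for compound exposure, DMSO matched across wells. Timing: 37 °C overnight plating, 90-min dark dye load, 20-min compound pretreatment. Signal: kinetic FluxOR fluorescence, 10 s baseline plus 110 s post-stimulus.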
Cl transport mod: modulators of human KCC2 chloride dependent transport; B-score of Tl+ flux slope (higher = more flux/activation; lower = inhibition) at 10 µM; KCC2 cells, thallium flux FluoZin-2 fluorescence; 2.2% of 190,000 active; Q9H2X9; AID 1456;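 active means thallium flux slope and its plate-corrected score both differing from the plate sample mean at a set confidence after two filtering rounds, in either direction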;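 further: slope of fluorescence scaled to starting intensity during 10 to 20 s after thallium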
KCNK3 block: human KCNK3 channel inhibition, primary screen. O14649. AID 602410. CHO-KCNK3 thallium flux, FluxOR fluorescence; stronger effect = lower value. 0.84% of 340,000 active. B-score at 10 µM;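 active means B-score under library mean minus 4 SD, starting fluorescence ratio at most library mean plus 5 SD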;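 further: more negative B-score means stronger inhibition of thallium flux through KCNK3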
KCNK9 inh conf: human KCNK9 inhibitor confirmation | shares compounds with KCNK9 block | HEK293 KCNK9 cells, FluxOR thallium flux fluorescence | inhibition, % at 10 µM | 43% of 4,900 active;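 active means thallium signal inhibited by more than 5 SD of the compound-free buffer control wells, on both duplicate plates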;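 further: 0% = assay buffer control wells without compound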
Kir2-1 spec: selectivity of KCNK9 modulators against mouse Kir2.1. 4% of 4,900 active. inhibition, % at 10 µM. Kir2.1 cells, FluxOR thallium flux fluorescence. shares compounds with KCNK9 block;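 active means thallium signal drop more than 5 SD beyond the mean of the no-compound control wells, seen in both duplicate plates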;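 further: signal is fluorescence rise after thallium addition divided by baseline fluorescence; plate controls were assay buffer only for no effect and full block by chlorpromazine control for full effect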
KCNK9 uninduced: second check of KCNK9 modulator effects in non-induced HEK293 cells; inhibition, % at 10 µM; FluxOR thallium flux; 40% of 4,900 active; shares compounds with KCNK9 block;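 active means thallium signal drop beyond 5 SD of the untreated control mean, on both duplicate plates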;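 further: plate controls were buffer only IC0 wells for no effect and SID17386958 at its maximal inhibitory level for full effect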
An asterisk follows results filed as active. An excerpt weighted towards active compounds, which were near 4.1% of everything screened.

Screening O=C(NCCC1=CCCCC1)c1ccc(Cl)c(S(=O)(=O)N2CCCCC2)c1 returned KCNQ1 block inactive, KCNK9 block inactive, hERG protect -4.8, KCNQ1 pot inactive, KCNK3 block inactive, KCNK9 inh conf inactive, Kir2-1 spec inactive and KCNK9 uninduced inactive.
Cc1cc(C)c2nc(N(CCN(C)C)C(=O)c3ccc4ccccc4c3)sc2c1 was read as KCNQ1 block inactive, KCNK9 block inactive, hERG protect -10.7, KCNQ1 pot inactive, KCNK3 block inactive, KCNK9 inh conf inactive, Kir2-1 spec inactive and KCNK9 uninduced inactive.
Screening CCn1c2ccccc2c2nnc(NN)nc21 returned KCNQ1 block inactive, KCNK9 block inactive, hERG protect -8.2, KCNQ1 pot inactive, Cl transport mod 1.29 and KCNK3 block inactive.
COc1cc(C2=NOC(C(=O)NCc3cccnc3)C2)cc(OC)c1OC (stereo not drawn) was read as KCNQ1 block inactive, KCNK9 block -8.64*, hERG protect -1.9, KCNQ1 pot inactive, KCNK3 block inactive, KCNK9 inh conf 26.5%*, Kir2-1 spec inactive and KCNK9 uninduced inactive.
Screening Cn1c(=O)c2[nH]c(C(O)c3ccc(Cl)cc3)nc2n(C)c1=O (stereo not drawn) returned KCNK3 block inactive.
Screening Cc1cc(NC(=O)C(C)C)ncc1NC(=O)c1ccccn1 returned KCNQ1 block inactive, KCNK9 block inactive, hERG protect -1.4, KCNQ1 pot inactive, Cl transport mod 0.793, KCNK3 block inactive, KCNK9 inh conf inactive, Kir2-1 spec inactive and KCNK9 uninduced inactive.
`COCCn1nnnc1C(c1cccs1)N1CCN(c2cccc(C(F)(F)F)c2)CC1` (stereo not drawn) gave KCNQ1 block inactive, KCNK9 block -14.1*, hERG protect -5.9, KCNQ1 pot inactive, Cl transport mod -0.212, KCNK3 block inactive, KCNK9 inh conf 59.0%*, Kir2-1 spec inactive and KCNK9 uninduced 39.5%*.
Screening Cc1cccc(N(CC(=O)NCCc2ccccc2)C(=O)CCC(=O)Nc2ccccn2)c1C returned KCNQ1 block inactive, KCNK9 block inactive, hERG protect -11.9, KCNQ1 pot inactive and KCNK3 block inactive.
CCCCNc1ncnc2[nH]ncc12 was read as KCNK3 block inactive.
Screening Cc1ccc(C(=O)Nc2nc(-c3ccccn3)cs2)s1 returned KCNK3 block inactive.
`O=C(CN1CCc2ccccc21)NCc1ccccc1Cl` gave KCNQ1 block inactive, KCNK9 block inactive, hERG protect -6.7, KCNQ1 pot inactive, Cl transport mod -0.0386, KCNK3 block inactive, KCNK9 inh conf inactive, Kir2-1 spec inactive and KCNK9 uninduced inactive.
`O=C(c1cccs1)N1CCc2c([nH]c3ccccc23)C1c1ccccn1` (stereo not drawn) gave KCNQ1 block inactive, KCNK9 block -9.02*, hERG protect -10.3, KCNQ1 pot inactive, Cl transport mod -0.27, KCNK3 block inactive, KCNK9 inh conf inactive, Kir2-1 spec inactive and KCNK9 uninduced inactive.
Screening Cc1cc(C)n(CCC(=O)N2CCCC(N3CCN(c4cccc(Cl)c4)CC3)C2)n1 (stereo not drawn) returned KCNQ1 block inactive, KCNK9 block inactive, hERG protect -7.2, KCNQ1 pot inactive and KCNK3 block inactive.
Screening Cc1cc(NC(=O)c2cc(-c3cccs3)nc3ccccc23)no1 returned KCNQ1 block inactive, KCNK9 block -9.63*, hERG protect -9.3, KCNQ1 pot inactive, Cl transport mod -0.345, KCNK3 block inactive, KCNK9 inh conf 37.5%*, Kir2-1 spec inactive and KCNK9 uninduced inactive.
For COc1ccc(CC(=O)Nc2oc(-c3ccccc3)c(-c3ccccc3)c2C#N)cc1OC the results were KCNQ1 block inactive, KCNK9 block inactive, hERG protect -11.3, KCNQ1 pot inactive and KCNK3 block inactive.
Screening CCc1ccc2nc(SCC(=O)NCC3CCCO3)c(C#N)cc2c1 (stereo not drawn) returned KCNQ1 block inactive, KCNK9 block inactive, hERG protect -4.4, KCNQ1 pot inactive, Cl transport mod -0.0901, KCNK3 block inactive, KCNK9 inh conf inactive, Kir2-1 spec inactive and KCNK9 uninduced inactive.
Screening C/C(=N\Nc1cc(C(F)(F)F)ccc1Cl)c1ccccc1O returned KCNQ1 block inactive, KCNK9 block inactive, hERG protect -11.8, KCNQ1 pot inactive, Cl transport mod 0.0431, KCNK3 block inactive, KCNK9 inh conf inactive, Kir2-1 spec inactive and KCNK9 uninduced inactive.
`CCOC(=O)Nc1sc2c(c1C(N)=O)CCC(C)C2` (stereo not drawn) gave KCNQ1 block inactive, KCNK9 block inactive, hERG protect -21.0, KCNQ1 pot inactive, Cl transport mod 0.403 and KCNK3 block inactive.
CCOC(=O)c1c(C)oc2c1cc(O)c1ccccc12 was read as KCNQ1 block inactive, KCNK9 block inactive, hERG protect -1.4, KCNQ1 pot inactive, Cl transport mod 0.521 and KCNK3 block inactive.
For CC(=O)N1c2ccc(S(=O)(=O)NCCC(=O)Nc3cccc(Cl)c3)cc2CC1C (stereo not drawn) the results were KCNQ1 block inactive, KCNK9 block inactive, hERG protect -8.5, KCNQ1 pot inactive and KCNK3 block inactive.
`Cc1cccc(NC(=O)CSCC(=O)N(C)Cc2c(F)cccc2Cl)c1` gave KCNQ1 block inactive, KCNK9 block inactive, hERG protect -12.1, KCNQ1 pot inactive, KCNK3 block inactive, KCNK9 inh conf inactive, Kir2-1 spec inactive and KCNK9 uninduced inactive.
For COc1ccc(-c2csc(NC(=O)c3ccc(C(C)(C)C)cc3)c2C(=O)O)cc1 the results were KCNQ1 block inactive, KCNK9 block inactive, hERG protect -14.0, KCNQ1 pot inactive, KCNK3 block inactive, KCNK9 inh conf inactive, Kir2-1 spec inactive and KCNK9 uninduced inactive.
